Results reported in ChEMBL document CHEMBL4680154, “The optimization of xanthine derivatives leading to HBK001 hydrochloride as a potent dual ligand targeting DPP-IV and GPR119” (Eur J Med Chem, 2020).
Activity calls are given as the source filed them. The rule behind the calls is not given here.

The compounds below were run on Mus musculus (assay: Antidiabetic activity in ICR mouse assessed as reduction in blood glucose level at 30 mg/kg, po administered as single dose followed by oral glucose challenge measured after 30 mins by glucose oxidase method). Details: not given.
Format: functional, organism-based
Method in brief: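 Overnight-fasted ICR mice given compound by oral gavage (vehicle distilled water) before a 2 g/kg oral glucose load. Tail-tip blood taken at 0, 30, 60 and 120 min; glucose measured by the glucose oxidase method. n = 10 per group, mean ± SEM.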
CC#CCn1c(N2CCC[C@@H](N)C2)nc2c1c(=O)n(CCCN1CCN(c3nc(-c4ccccc4)no3)CC1)c(=O)n2C was tested, and the Activity was “Active”.

What follows are compounds tested against T1, Glucose-dependent insulinotropic receptor (Homo sapiens) (UniProt Q8TDV5) (assay: Agonist activity at CREB-LBD and Gal4-DBD fused recombinant human GPR119 expressed in HEK293 cells at 1 uM by firefly luciferase assay relative to AR231453). Details: not given.
T1 sequence (whole entry): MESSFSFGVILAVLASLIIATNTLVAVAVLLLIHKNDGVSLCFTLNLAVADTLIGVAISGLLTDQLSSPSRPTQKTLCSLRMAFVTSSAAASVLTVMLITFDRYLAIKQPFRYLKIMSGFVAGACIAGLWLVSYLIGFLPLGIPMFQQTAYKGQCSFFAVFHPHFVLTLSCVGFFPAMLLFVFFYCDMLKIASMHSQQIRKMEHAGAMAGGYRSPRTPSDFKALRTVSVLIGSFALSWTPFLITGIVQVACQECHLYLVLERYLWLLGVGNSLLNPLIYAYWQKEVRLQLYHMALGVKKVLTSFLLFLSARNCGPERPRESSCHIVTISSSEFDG
Format: functional, cell-based
Method in brief: (§1)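 HEK293 cells transiently transfected with human GPR119, a Gal4-DBD/CREB-LBD fusion and a Gal4 UAS-driven luciferase reporter, then treated with compound (DMSO vehicle). Firefly luciferase luminescence read. Activation fold = compound/vehicle, expressed as percent of the AR231453 activation fold. EC50 obtained by curve fitting.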
Work on CC#CCn1c(N2CCC[C@@H](N)C2)nc2c1c(=O)n(CCCN1CCN(c3nnc(-c4ccccc4)[nH]3)CC1)c(=O)n2C yielded an Activity of 38%.

Same assay, conditions: filed as agonist
Compound CC#CCn1c(N2CCC[C@@H](N)C2)nc2c1c(=O)n(CCCN1CCN(c3ncc(F)cn3)CC1)c(=O)n2C has an Activity of 78%. CC#CCn1c(N2CCC[C@@H](N)C2)nc2c1c(=O)n(CCCN1CCN(c3ncc(CCC)cn3)CC1)c(=O)n2C showed an Activity of 84%. CC(C)c1noc(C2CCN(c3ncnc(Nc4ccc(S(C)(=O)=O)cc4F)c3[N+](=O)[O-])CC2)n1 was tested, and the Activity was 100%. CC#CCn1c(N2CCC[C@@H](N)C2)nc2c1c(=O)n(CCCN1CCC(c3nc(-c4ccccc4)cs3)CC1)c(=O)n2C was tested, and the Activity was 83%. CC#CCn1c(N2CCC[C@@H](N)C2)nc2c1c(=O)n(CCCN1CCN(c3nc(-c4ccccc4)no3)CC1)c(=O)n2C gave an Activity of 58%.

What follows are compounds tested against T2, Glucose-dependent insulinotropic receptor (Homo sapiens, UniProt Q8TDV5) (assay: Agonist activity at CREB-LBD and Gal4-DBD fused recombinant human GPR119 expressed in HEK293 cells by firefly luciferase assay). Details: not given.
T2 sequence (Q8TDV5 whole entry): T1 sequence (whole entry)
Format: functional, cell-based
Method in brief: as §1
Work on CC#CCn1c(N2CCC[C@@H](N)C2)nc2c1c(=O)n(CCCN1CCN(c3ncc(F)cn3)CC1)c(=O)n2C yielded an EC50 of 1.41 µM. Compound CC#CCn1c(N2CCC[C@@H](N)C2)nc2c1c(=O)n(CCCN1CCN(c3ncc(CCC)cn3)CC1)c(=O)n2C has an EC50 of 1.85 µM. In the case of CC(C)c1noc(C2CCN(c3ncnc(Nc4ccc(S(C)(=O)=O)cc4F)c3[N+](=O)[O-])CC2)n1, the EC50 is reported as 0.64 µM. For CC#CCn1c(N2CCC[C@@H](N)C2)nc2c1c(=O)n(CCCN1CCC(c3nc(-c4ccccc4)cs3)CC1)c(=O)n2C, the EC50 was 3.13 µM.

What follows are compounds tested against DPP8/9 (Homo sapiens, UniProt Q6V1X1+Q86TI2) (assay: Inhibition of recombinant human DPP8/9 expressed in Rosetta cells at 10 uM using Gly-Pro-p-nitroanilide as substrate incubated for 1 hr relative to control). Details: probe Gly-Pro-p-nitroanilide.
For CC#CCn1c(N2CCC[C@@H](N)C2)nc2c1c(=O)n(CCCN1CCC(c3nc(-c4ccccc4)cs3)CC1)c(=O)n2C, the inhibition at 1 h, 10 µM was 2.2%. In the case of CC#CCn1c(N2CCC[C@@H](N)C2)nc2c1c(=O)n(CCCN1CCN(c3nnc(-c4ccccc4)[nH]3)CC1)c(=O)n2C, the inhibition at 1 h, 10 µM is reported as 7.3%.
